Measurements reported in ChEMBL document CHEMBL3871300, “Synthesis and evaluation of the anti-proliferative activity of diaryl-3-pyrrolin-2-ones and fused analogs” (Bioorg Med Chem Lett, 2017).

Test: Cytotoxicity against human U937 cells assessed as cell viability at antiproliferative IC50 after 48 hrs by trypan exclusion assay
Assay type: functional, U-937
Details: not given

With `COc1ccc(C2=C(c3cn(C)c4ccccc34)C(=O)NC2)cc1OC` as the compound, how does the Activity read?
The Activity was 61%.

Which Activity does the source give for `COc1cc(C2=C(c3cc(OC)c(OC)c(OC)c3)C(=O)NC2)cc(OC)c1OC` here?
The Activity was 51%.

Test: Antiproliferative activity against human U937 cells after 48 hrs by MTT assay
Assay type: functional, cell-based
Details: U-937, 48 h
Summary of the method: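 Human promonocytic U-937 cells exposed to compound for 48 h, then MTT added as an indirect viability read-out via mitochondrial activity. IC50 taken as the concentration reducing viability to 50% of mock-treated cells. Values averaged from at least three independent runs, each with eight replicates, with standard errors; n gives the number of independent runs.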

With `Cn1cc(C2=C(c3ccccc3)CNC2=O)c2ccccc21` as the compound, how does the IC50 read?
Its IC50 is over 100 µM.

For `COc1cc2c3c(c4cc(OC)c(OC)cc4c2cc1OC)C(=O)NC3`, which IC50 is on record?
Its IC50 is over 100 µM.

Which IC50 does the source give for `COc1cc2c3c(c4c5ccccc5n(C)c4c2cc1OC)C(=O)NC3` here?
Its IC50 is 48 µM.

Which IC50 does the source give for `COc1cc(C2=C(c3ccccc3)CNC2=O)cc(OC)c1OC` here?
The IC50 was 33 µM.

For `COc1ccc(C2=C(c3cn(C)c4ccccc34)CNC2=O)cc1OC`, which IC50 is on record?
The IC50 was over 100 µM.

For `COc1cc(C2=C(c3ccccc3)C(=O)NC2)cc(OC)c1OC`, which IC50 is on record?
Its IC50 is 84 µM.

For `COc1ccc(C2=C(c3cn(C)c4ccccc34)C(=O)NC2)cc1OC`, which IC50 is on record?
Its IC50 is 10 µM.

Which IC50 does the source give for `COc1ccc(C2=C(c3ccc(OC)c(OC)c3)C(=O)NC2)cc1OC` here?
The IC50 was 57 µM.

With `COc1cc(C2=CC(=O)NC2)cc(OC)c1OC` as the compound, how does the IC50 read?
Its IC50 is over 100 µM.

With `COc1cc(C2=C(c3cc(OC)c(OC)c(OC)c3)C(=O)NC2)cc(OC)c1OC` as the compound, how does the IC50 read?
The IC50 was 11 µM.

For `Cn1cc(C2=CC(=O)NC2)c2ccccc21`, which IC50 is on record?
The IC50 was over 100 µM.

With `COc1ccc(C2=C(c3ccc(OC)cc3)C(=O)NC2)cc1` as the compound, how does the IC50 read?
The IC50 was 13 µM.

For `COc1cc(C2=C(c3cn(C)c4ccccc34)C(=O)NC2)cc(OC)c1OC`, which IC50 is on record?
Its IC50 is 38 µM.

Which IC50 does the source give for `COc1ccc(C2=CC(=O)NC2)cc1OC` here?
Its IC50 is over 100 µM.
